According to PMC6253716 (Chemical Science, 2018):
Read-outs that look alike come from different tables or passages of the source.

Assays:
[1] = tested on: HCT116 KRAS mutant colorectal cells; assay: Cell proliferation assay; type: cell-based; details: Homo sapiens, HCT-116, 96 h, read-out: Anti-proliferative IC50 HCT116
Summary of the method: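 Cells were kept in DMEM + 10% FBS at 37 °C, 5% CO2. 5 × 10^3 cells were seeded one day before treatment. Compound was given in 0.1% (v/v) DMSO for 96 h, then viability was read with Alamar Blue. IC50 came from a sigmoidal dose–response fit.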

[2] = tested on: pRSK in HCT116 cells; assay: Quantification of pRSK by MSD, HCT116; type: cell-based; details: for IC50: Homo sapiens, read-out: Pharmacodynamic IC50 (pRSK)
Summary of the method: (§1)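 Lysis was 20 min at RT. Lysate was captured 3 h at RT on anti-pRSK-coated MSD plates, detected with sulfo-tag anti-RSK antibody for 1 h, and read electrochemiluminescently. IC50 came from a sigmoidal dose–response fit.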

[3] = tested on: pRSK in A375 cells; assay: Quantification of pRSK by MSD, A375; type: cell-based; details: Homo sapiens, read-out: Pharmacodynamic IC50 (pRSK)
Summary of the method: as §1

[4] = tested on: ERK1/2; assay: In-lysate ERK1/2 pull down in competition with SCH-TCO; type: binding; details: cell lysates
[5] = tested on: ERK1/2; assay: In-lysate ERK1/2 pull down in competition with TCO-GDC-2; type: binding; details: HCT116 lysates; for Target engagement EC50 with TCO-GDC-2 probe (in words): apparently exaggerated
[6] = molecular target: T1, ERK2 (Homo sapiens, UniProt P28482); assay: ERK2 bioassay; type: biochemical
T1 sequence (P28482 whole entry): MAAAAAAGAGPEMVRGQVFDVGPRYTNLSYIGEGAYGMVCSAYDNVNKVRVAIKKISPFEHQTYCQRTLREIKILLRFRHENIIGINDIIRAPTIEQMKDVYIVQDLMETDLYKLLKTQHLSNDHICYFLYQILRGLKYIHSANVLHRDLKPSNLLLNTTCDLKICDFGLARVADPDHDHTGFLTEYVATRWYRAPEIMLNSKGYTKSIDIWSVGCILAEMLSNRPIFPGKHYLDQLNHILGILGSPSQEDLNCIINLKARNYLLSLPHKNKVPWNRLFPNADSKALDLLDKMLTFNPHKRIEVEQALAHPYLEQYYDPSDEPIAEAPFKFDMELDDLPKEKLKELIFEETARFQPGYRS

[7] = molecular target: T2, ERK1 (Homo sapiens, UniProt P27361); assay: In-cell ERK1/2 pull down in competition with SCH-TCO, ERK1; type: cell-based
T2 sequence (P27361 whole entry): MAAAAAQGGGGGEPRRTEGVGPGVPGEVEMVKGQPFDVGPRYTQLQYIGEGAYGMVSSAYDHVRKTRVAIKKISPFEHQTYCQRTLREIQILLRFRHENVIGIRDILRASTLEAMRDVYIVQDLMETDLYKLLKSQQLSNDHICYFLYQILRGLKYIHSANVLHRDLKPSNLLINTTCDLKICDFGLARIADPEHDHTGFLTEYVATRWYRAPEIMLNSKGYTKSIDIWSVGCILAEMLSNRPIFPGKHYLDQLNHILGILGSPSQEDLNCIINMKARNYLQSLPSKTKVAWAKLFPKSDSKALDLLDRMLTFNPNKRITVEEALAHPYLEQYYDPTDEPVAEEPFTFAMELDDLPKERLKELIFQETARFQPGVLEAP

[8] = molecular target: T1, ERK2; assay: In-cell ERK1/2 pull down in competition with SCH-TCO, ERK2; type: cell-based
[9] = molecular target: T2, ERK1; assay: ITDR-CETSA in HCT116 cells, ERK1; type: cell-based
[10] = molecular target: T1, ERK2; assay: ITDR-CETSA in HCT116 cells, ERK2; type: cell-based
[11] = tested on: ERK1/2; assay: CETSA melting curves; type: cell-based; details: HCT116 cells and lysates; 10 μM inhibitor
Summary of the method: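 HCT116 cells in McCoy's 5A at 3 × 10^6 cells per mL got DMSO or 10 μM inhibitor for 1 h at 37 °C. Lysate arm: TG lysis buffer lysate with 10 μM inhibitor for 15 min at RT. Samples were heated 3 min at 12 temperatures (37–70 °C) and lysed by 3 freeze–thaw cycles. Soluble fraction (20 000g, 20 min) was immunoblotted for total ERK1/2 and quantified by densitometry into melting curves.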

[12] = tested on: ERK1/2; details: published data for the untagged compound; cited from earlier work

| IC50 [1] [nM] | IC50 ([2]; HCT-116, 2 h) [nM] | IC50 ([2]; HCT-116, 7 h) [nM] | IC50 ([3]; A-375, 2 h) [nM] | IC50 ([3]; A-375, 7 h) [nM] | Difference between EC50 in A375 and HCT116 lysates [4] | Difference between EC50 in competition with TCO-GDC-2 as compared with SCH-TCO [5] [fold] | Target engagement EC50 with TCO-GDC-2 probe (in words) [5] | Bioassay % @ 0.003 μM ([6]; at 0.003 μM) | EC50 [7] [nM] | EC50 [8] [nM] | EC50 [9] [nM] | EC50 [10] [nM] | IC50 ([3]; A-375, 4 h) [nM] | Difference between engagement of ERK1 and ERK2 ([10]; ITDR-CETSA in HCT116 cells, higher affinity for ERK2) [fold] | Inhibition of ERK2 (in words) [6] | IC50 ([6]; read-out: Bioassay IC50, geometric means) [µM] | Molecule | Suppression of pRSK ([2]; HCT116 cells) | Effect on CETSA melting curves of ERK1/2 relative to DMSO control [11] | t1/2 (off-rate, published data) [12] [min] |
| --- | --- | --- | --- | --- | --- | --- | --- | --- | --- | --- | --- | --- | --- | --- | --- | --- | --- | --- | --- | --- |
| 1000 | 140 | 110 | 170 | 130 | 2-3 fold | ~2 | low nanomolar range | – | – | – | – | – | – | – | – | – | Cn1nccc1Nc1nccc(-c2ccn([C@H](CO)c3ccc(Cl)c(F)c3)c(=O)c2)n1 [GDC-0994] | – | – | – |
| 480 | – | – | – | – | – | ~2 | low nanomolar range | 62% @ 0.003 μM (2) | 670 | 770 | 300 | 330 | 2100 | – | – | – | Cn1nccc1Nc1nccc(-c2cc3c(s2)C(C)(C)N(CCN2CCOCC2)C3=O)n1 [LY3214996] | failed to show convincing suppression of pRSK | temperature shift in the melting curves | – |
| 50 | 9 | 6 | 20 | 20 | – | – | – | – | 16 | – | 63 | – | – | 4 | – | – | O=C(Nc1ccc2[nH]nc(-c3ccncc3)c2c1)[C@@H]1CCN(CC(=O)N2CCN(c3ccc(-c4ncccn4)cc3)CC2)C1 [SCH772984] | – | – | 25 to 80 |
| – | – | – | – | – | – | – | – | – | – | – | – | – | – | – | does not appreciably inhibit ERK2 | 8.1 | Biotin-PEG4-tetrazine [Biotin-PEG4-Tz] | – | – | – |
